PKD1 kinase inh: inhibitors of human PKD1 kinase. Q15139. hit rate 0.056% among 200,000. inhibition, % (no concentration beside the values). AID 797. PKD1 kinase fluorescence polarization assay; in the data active = inhibition above about 50%
TNAP inh no acc: inhibitors of human TNAP without phosphate acceptor. P05186. hit rate 0.26% among 200,000. purified TNAP, CDP-star luminescence, 30 min. inhibition, % at 20 µM;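 active = tissue-nonspecific alkaline phosphatase inhibition above about 50% at 20 µM in the single-dose screen, limit read from the data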;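 note: 0% = DMSO negative control and 100% = EDTA positive control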
Target sequence (P05186 whole entry, looked up): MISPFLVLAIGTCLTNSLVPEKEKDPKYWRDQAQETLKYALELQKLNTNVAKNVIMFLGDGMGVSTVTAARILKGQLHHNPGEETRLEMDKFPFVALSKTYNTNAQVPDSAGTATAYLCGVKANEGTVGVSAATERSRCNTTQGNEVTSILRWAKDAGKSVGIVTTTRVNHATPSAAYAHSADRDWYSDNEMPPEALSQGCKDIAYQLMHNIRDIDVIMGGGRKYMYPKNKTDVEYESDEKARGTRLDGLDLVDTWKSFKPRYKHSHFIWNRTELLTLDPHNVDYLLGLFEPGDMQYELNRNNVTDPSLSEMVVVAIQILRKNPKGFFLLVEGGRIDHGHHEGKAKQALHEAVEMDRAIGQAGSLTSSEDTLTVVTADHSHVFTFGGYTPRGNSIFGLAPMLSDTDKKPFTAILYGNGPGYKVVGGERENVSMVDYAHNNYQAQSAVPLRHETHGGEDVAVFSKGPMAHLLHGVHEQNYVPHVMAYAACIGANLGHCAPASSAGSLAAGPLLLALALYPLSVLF
TNAP inh hi DEA: TNAP (human) inhibition, high acceptor; inhibition, % at 20 µM; hit rate 0.03% among 200,000; P05186; purified TNAP, CDP-star luminescence, 1 M DEA; AID 1135;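 active = over 50% inhibition of tissue-nonspecific alkaline phosphatase at 20 µM in the single-dose screen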;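 note: plate controls were DMSO wells for no effect and EDTA-quenched wells as full inhibition for full effect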
TNAP act hi DEA: increases human TNAP activity under high phosphate acceptor concentration; P05186; activation factor at 20 µM; 200,000 tested, under 10 active; purified TNAP, CDP-star luminescence, 1 M DEA, 30 min; stronger effect = higher value; 0 = EDTA background, 1 = DMSO-only activity;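 active = activation factor at least 2 at 20 µM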
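Assay system: human TNAP; Input: enzyme diluted 1/800 final; Reagent: CDP-star luminogenic substrate at 100 µM final; Timing: 30 min, room temperature; Signal: luminescence; Evaluation: TNAP activation factor scaled between EDTA and DMSO control wells.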
Arbovirus inh: antivirals against arbovirus infection | arbovirus infection cell-based antiviral screen | inhibition, % at 10 µM | hit rate 0.37% among 200,000; in the data active = inhibition above about 30%
An asterisk follows results filed as active; ! = not confirmed by another sample. Sampled rows, rich in hits. Any-hit rate of the full collection: about 0.72%.

SMILES | PKD1 kinase inh | TNAP inh no acc | TNAP inh hi DEA | TNAP act hi DEA | Arbovirus inh
Cc1ccc(-c2nc(Nc3ccccc3)n[nH]2)cc1 | -7.6 | 50.5* | 0.4 | 1 | -2.2
CC(=O)OC[C@H]1O[C@@H](n2ncc(=O)[nH]c2=O)[C@H](OC(C)=O)[C@@H]1OC(C)=O | 4.5 | -7.8 | -0.2 | 1 | 60.1*
COc1ccc2nc(N3C(=O)CC(Cc4ccc(Cl)cc4)C3=O)sc2c1 (stereo not given) | -8.0 | -9.3 | -4.2 | 1 | 27.6
O=C(Nc1nnc(SCC(=O)N2CCCCC2)s1)C1CCCCC1 | -10.9 | -8.1 | -0.3 | 1 | 3.4
CCOc1cc(NC(=O)c2cccs2)c(OCC)cc1NC(=O)CCC(=O)NCCN1CCOCC1 | -5.8 | -7.7 | -3.2 | 1 | -0.1
COc1cc([N+](=O)[O-])ccc1NC(=O)CC1SC(=Nc2ccc(F)cc2)N(CCC2=CCCCC2)C1=O (stereo not given) | -6.1 | -9.5 | -2.3 | 1 | 47.5*
Cc1[nH]n(-c2cccc3ccccc23)c(=O)c1/C=N/NC(=O)c1cccc([N+](=O)[O-])c1 | 12.0 | 51.2* | 11.5 | 0.9 | -13.5
Cc1ccc(C(=O)c2coc3cc([N+](=O)[O-])c(O)c([N+](=O)[O-])c23)cc1 | -4.5 | -3.5 | 16.3 | 0.8 | 36.5*
N#Cc1c(NC(=O)CSc2nnc(-c3ccccc3O)n2-c2ccccc2)sc2c1CCCC2 | 0.1 | -2.5 | -2.2 | 1 | 15.7
CCSC1=NSC2=NC(=O)/C(=C\c3coc4ccccc4c3=O)C(=N)N12 | -13.4 | -2.6 | 1.5 | 1 | 30.5*
CSc1ccccc1NC(=O)CO/N=C(\C)c1cc2ccccc2o1 | -4.8 | -9.7 | -10.3 | 1.1 | 38.1*
CC1=NN(c2ccccc2)C(=O)/C1=C/C=C/c1ccc(N(C)C)cc1 | 0.2 | 50.5* | 53.6* | 0.5 | -16.7
Cc1ccc(-c2csc(NC(=O)C3=NN(c4ccccc4)C(=O)CC3)n2)cc1 | -2.3 | -9.0 | 2.1 | 1 | 66.8*
COc1ccc2c(C)cc(Sc3nnnn3-c3ccccc3)nc2c1 | 2.3 | -10.5 | -3.1 | 1 | 30.9*
c1ccc(-c2n[nH]c(-c3ccccn3)n2)cc1 | -0.4 | 66.6* | -3.9 | 1 | -19.7
CCOC(=O)/C(C#N)=C/c1cc2ccccc2nc1N1CCOCC1 | 0.1 | -7.7 | 0.1 | 1 | -4.1
O=C(O)Cc1cc(I)c(Oc2ccc(O)c(I)c2)c(I)c1 | -1.2 | -8.8 | -1.3 | 1 | 52.3*
CCC(=O)n1nc(-c2ccc(OC)cc2)nc1SC | -8.5 | 54.0* | 2.6 | 1 | 6.4
CC(C)c1ccc(C(CC(=O)O)NC(=O)c2cccs2)cc1 (stereo not given) | -1.7 | -7.3 | -3.2 | 1 | 1.4
CCCc1cc(=O)n2[nH]c(CCc3ccccc3)nc2n1 | 1.9 | 3.6 | -4.9 | 1 | -3.6
COc1ccc(OC)c(NC(=O)CN(C)CC(=O)Nc2ccccc2Br)c1 | -3.0 | -28.5 | -5.0 | 1.1 | 4.4
CCN1/C(=C/C(C)=C/c2sc3ccccc3[n+]2CC)Sc2ccccc21 | 0.7 | 59.3* | 43.5 | 0.6 | -32.4
O=c1cc(CSc2nnnn2-c2ccccc2)nc(Nc2ccc(F)cc2)[nH]1 | -3.1 | 1.9 | -5.9 | 1.1 | 30.6*
Cc1n[nH]c(C)c1S(=O)(=O)NCCc1ccc(Cl)cc1 | -7.3 | 60.7* | -3.2 | 1 | -0.2
O=C(NNC1CC(=O)N(c2ccc(Br)cc2)C1=O)c1cccnc1 (stereo not given) | -0.8 | -11.6 | -2.4 | 1 | 0.1
SMILES | PKD1 kinase inh | TNAP inh no acc | TNAP inh hi DEA | TNAP act hi DEA | Arbovirus inh
O=C1NC(=O)/C(=C\c2ccc(Oc3ccc([N+](=O)[O-])cn3)cc2)S1 | 2.4 | -8.8 | 2.1 | 1 | 32.9*
CSc1ccc(S(=O)(=O)Nc2ccc(S(=O)(=O)Nc3ccc(C)cc3)cc2)cc1 | 5.8 | -1.9 | 2.6 | 1 | -32.5
Cc1ccc([N+](=O)[O-])cc1S(=O)(=O)Nc1ccc(N2CCOCC2)cc1 | -1.6 | -10.2 | -4.9 | 1 | 5.8
COC(=O)/C=C/c1sc2nc(C)cc(C)c2c1N=CN(C)C | 1.8 | 0.3 | -6.0 | 1.1 | 44.5*
Oc1ccccc1CNCCCNCc1ccccc1O | -12.8 | -48.1 | -1.0 | 1 | 44.3*
CCCC(=O)n1nc(-c2cccnc2)nc1NCc1cccs1 | 6.3 | 47.5 | 0.4 | 1 | 2.6
O=C(CSc1ncnc2sc(-c3ccccc3)cc12)NC1CCS(=O)(=O)C1 (stereo not given) | -3.0 | -3.6 | 0.4 | 1 | -8.5
CCCc1cc(=O)[nH]c(SCc2ccccc2)n1 | -4.8 | -6.6 | -3.3 | 1 | 4.7
O=c1c(Cl)c(N2CCN(c3ccccc3)CC2)cnn1C12CC3CC(CC(C3)C1)C2 | -4.1 | -10.4 | 3.8 | 1 | -2.8
CCOC(=O)C1(Cc2cccc(OC)c2)CCN(Cc2cccc(OC)c2O)CC1 | 2.5 | -4.3 | -6.4 | 1.1 | 33.2*
Cc1c(CCOC(=O)CC23CC4CC(CC(C4)C2)C3)sc[n+]1Cc1ccccc1 | -14.0 | -1.9 | 35.5 | 0.6 | -13.4
COc1cc(C(=O)Nc2nc(-c3ccc(F)cc3)cs2)ccc1OCC(=O)N1CCOCC1 | -2.6 | -4.2 | -0.4 | 1 | 83.3*
CC(C)(C)n1nnnc1C(c1ccc(F)cc1)N(Cc1ccc(F)cc1)Cc1ccco1 (stereo not given) | -1.9 | -1.2 | 0.3 | 1 | -14.2
Nc1nc(SCC(=O)c2cccs2)n[nH]1 | 7.0 | -3.9 | -0.9 | 1 | 1.0
COc1cc(/C=C2\SC(=S)N(Nc3ccccc3)C2=O)ccc1O | 0.9 | 44.5 | 55.0* | 0.4 | -23.1
Cc1nn(-c2ccc(Cl)nn2)c(=O)c2ccccc12 | -4.8 | -7.6 | -3.0 | 1 | 3.4
CSc1nsc2nc(=O)c(/C=C3\C(C)=Nc4ccccc43)c(N)n12 | -2.7 | 11.9 | 4.5 | 1 | 31.8*
C=CCN=c1scc(C)n1/N=C/c1ccc(O)c(O)c1 | -2.2 | 77.2* | 7.5 | 0.9 | -9.5
COC(=O)c1c(-c2ccccc2)csc1NC(=O)C1CC=CCC1C(=O)O (stereo not given) | -2.1 | 7.3 | -3.7 | 1 | 14.6
COc1ccc(C2=NN(c3ccccc3)C(=O)/C2=C\c2ccc(O)c(OC)c2)cc1 | -7.2 | 50.1* | 40.8 | 0.6 | 12.3
CC(C)(C)n1nc2c(c1NC(=O)c1cc3ccccc3o1)CS(=O)(=O)C2 | 3.6 | 50.7* | -5.2 | 1.1 | 0.7
CC[n+]1c(/C=C/c2ccc(N(C)C)cc2)ccc2ccccc21 | 7.2 | 60.0* | 59.6* | 0.4 | -25.1
CCOC(=O)CC1=NN(c2ccccc2)C(=O)/C1=C\c1ccc(N(C)C)cc1 | 0.0 | 38.1 | 32.1 | 0.7 | -6.1
CCOC(=O)n1n[n+]([O-])c2ccccc21 | 3.0 | -11.0 | -7.7 | 1.1 | 3.2
CCOc1cc(/C=C(\C#N)C(=O)Nc2ccccc2[N+](=O)[O-])ccc1OCc1cccc2ccccc12 | 1.9 | 1.4 | 0.0 | 1 | -32.0
Cc1ccc(-c2csc(NC(=O)c3cccc(S(=O)(=O)N4CCN(C)CC4)c3)n2)cc1 | -12.3 | -2.4 | -2.0 | 1 | 35.1*
Cc1ccc(NC(=O)COC(=O)C2CC(=O)N(Cc3ccccc3)C2)cc1F (stereo not given) | -3.8 | -8.2 | -0.6 | 1 | 7.7
Cc1cc(C)cc(C(=O)NCC(=O)OC(C)C(=O)N(C)c2ccccc2)c1 (stereo not given) | -0.2 | -2.7 | -6.0 | 1.1 | 5.0
O=C(NCCc1c[nH]c2ccccc12)C(=O)NCC(c1ccco1)N1CCN(c2ccccc2F)CC1 (stereo not given) | 4.7 | -17.6 | -4.8 | 1 | -4.1

Bioassay records from PubChem.
